The source of these data is ChEMBL document CHEMBL4368912, “Discovery and Development of N-[4-(1-Cyclobutylpiperidin-4-yloxy)phenyl]-2-(morpholin-4-yl)acetamide Dihydrochloride (SUVN-G3031): A Novel, Potent, Selective, and Orally Active Histamine H3 Receptor Inverse Agonist with Robust Wake-Promoting Activity” (J Med Chem, 2019).

Structures are written as SMILES.

The nature of data set [1]: Dissociation constant, pKa2 of the compound by potentiometric titration assay. The class given is physicochemical.
Data set [2] can be described thus: Oral bioavailability in Beagle dog at 3 mg/kg by LC-MS/MS analysis. Type of data set: ADME, organism-based, Canis lupus familiaris. The conditions noted are these: in vivo.
The next data set concerns the target T1, Cytochrome P450 1A2 (Homo sapiens, UniProt P05177).
T1 sequence (P05177 whole entry): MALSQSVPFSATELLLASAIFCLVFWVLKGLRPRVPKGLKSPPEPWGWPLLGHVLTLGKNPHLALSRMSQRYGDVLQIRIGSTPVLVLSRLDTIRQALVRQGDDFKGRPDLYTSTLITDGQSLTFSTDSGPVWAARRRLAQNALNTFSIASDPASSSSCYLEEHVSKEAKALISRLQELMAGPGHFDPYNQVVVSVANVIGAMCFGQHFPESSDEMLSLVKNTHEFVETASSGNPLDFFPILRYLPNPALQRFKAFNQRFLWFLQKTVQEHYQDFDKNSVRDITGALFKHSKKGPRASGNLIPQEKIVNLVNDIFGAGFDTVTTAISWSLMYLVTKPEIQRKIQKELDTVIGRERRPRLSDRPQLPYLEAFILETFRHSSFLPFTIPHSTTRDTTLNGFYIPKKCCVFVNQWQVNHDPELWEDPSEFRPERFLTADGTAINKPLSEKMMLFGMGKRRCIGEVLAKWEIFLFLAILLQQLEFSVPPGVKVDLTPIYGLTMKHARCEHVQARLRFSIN
Briefly: Inhibition of CYP1A2 (unknown origin). The class given is ADME.

The nature of data set [3]: Mutagenicity in Salmonella typhimurium TA98 in absence of metabolic activation by Ames test. The class given is toxicity. The settings on record: salmonella enterica subsp. enterica serovar typhimurium.
The nature of data set [4]: Mutagenicity in Salmonella typhimurium TA1537 in presence of metabolic activation by Ames test. The class given is toxicity. The settings on record: salmonella enterica subsp. enterica serovar typhimurium.
Data set [5] is described as follows: Mutagenicity in Salmonella typhimurium TA100 in presence of metabolic activation by Ames test. Type of data set: toxicity. The conditions noted are these: salmonella enterica subsp. enterica serovar typhimurium. Put shortly:
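Reverse-mutation test in Salmonella typhimurium TA1537, TA1535, TA98 and TA100 and in E. coli WP2 uvrA, run with and without metabolic activation.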
On the technique in general: The Ames test detects mutagens through reverse mutation in bacteria.

The subject of another data set is Bone marrow cell. Briefly: Clastogenic activity in micronucleus of mouse bone marrow cells. Type of data set: toxicity, cell-based.

For orientation: pKa means the pH at which an ionisable group is half protonated. A lower pKa goes with a stronger acid or weaker base. By bioavailability is commonly meant dose-corrected exposure relative to a reference, in per cent. A lower bioavailability goes with little systemic uptake. By IC50 is commonly meant the concentration needed to halve the response being measured. Read a high IC50 as weaker potency in that assay. `Cl.Cl.O=C(CN1CCOCC1)Nc1ccc(OC2CCN(C3CCC3)CC2)cc1`: the pKa in data set [1] worked out at 4.9. Besides, the bioavailability in data set [2] is 83%. Further, the IC50 at Cytochrome P450 1A2 was > 45 µM. For the same compound, the Activity entry (in data set [3]; in data set [4]; in data set [5]; in the data set on Bone marrow cell) was “Non-Toxic” in each case.
